High-throughput results (PubChem)
F508del corr – F508del CFTR correction, initial screen, CFBE line, single point. actives 0.36% (n = 350,000). CFBE cells, YFP halide quenching; stimulated with forskolin plus potentiator P3; % fluorescence drop versus neutral controls. activity (quench increase), % at 7.58 µM;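 active means mean added fluorescence quench of at least 8% versus neutral control, with both replicates also reaching 8%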;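 further: cells transiently co-express mutant CFTR-F508del with the halide-sensitive YFP; corrector assay measuring rescue of mutant channel to the surface after 24 h compound exposure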
FGF22 binding – binders of human FGF22 protein, primary screen, FGF22 synaptogenesis inhibitor project, biophysical, thermal shift, single point; actives 1.5% (n = 340,000); activity (Tm shift, normalised), % at 9.99 µM; AID 651658, 2012; recombinant FGF22 thermal shift, SYPRO orange fluorescence; percent of sucrose octasulfate shift, DMSO zero; Fibroblast growth factor 22 (Homo sapiens), Q9HCT0;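 active means mean Tm shift, scaled 0 neutral to 100 positive control, at about 1.3% or above, every replicate too, limit read from the data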
Target sequence (Q9HCT0 whole entry, looked up): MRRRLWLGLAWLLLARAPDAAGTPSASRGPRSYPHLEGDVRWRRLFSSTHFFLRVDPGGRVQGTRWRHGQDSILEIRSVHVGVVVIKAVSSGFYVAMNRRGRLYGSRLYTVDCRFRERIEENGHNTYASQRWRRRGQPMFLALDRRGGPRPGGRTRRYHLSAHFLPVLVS
E-selectin induc – E-selectin induction in HUVECs, primary screen, imaging, HUVEC, immunofluorescence imaging, single point. activation, % at 7.58 µM. actives 0.37% (n = 260,000). normalized: neutral wells 0, TNF-alpha wells 100. P16581;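 active means mean E-selectin-positive cell signal at least 10% of the positive control, reached in at least 60% of replicates, without over 20% cell loss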
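Test system: HUVEC; input: 3,000 HUVEC/well; measured by: immunofluorescence imaging; read-out: % PE-positive cells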
HIV Env fusion – inhibitors of HIV-1 Env-driven cell-cell fusion, primary screen, HeLa-JRFL effector, CEM21 target cells, luciferase; inhibition, % at 12.3 µM; actives 1.1% (n = 360,000); AID 651610, 2012;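 active means mean replicate inhibition score of at least 50 and every replicate individually at or above 50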;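 further: 0% = plate neutral controls and 100% = maraviroc near 300 nM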
S100A4 MyoIIA – inhibitors of S100A4-myosin IIA peptide binding, primary screen, biochemical, fluorescence polarization, TAMRA-MyoIIA peptide | actives 0.14% (n = 360,000) | inhibition, % at 10.7 µM | Protein S100-A4 (Homo sapiens), P26447 | AID 652163, 2013;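 active means mean inhibition of at least 70% across replicates, with every replicate also reaching that level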
Target sequence (P26447 whole entry, looked up): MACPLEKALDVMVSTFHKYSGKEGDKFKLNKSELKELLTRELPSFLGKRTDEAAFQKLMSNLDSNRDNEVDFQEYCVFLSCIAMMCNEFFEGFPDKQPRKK
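Test system – S100A4 monomer (human) · Compound – single-point compound testing · Schedule – 5 min incubation before reading · Probe or stimulus – TAMRA-labelled myosin IIA heavy-chain peptide probe, 5 nM · Benchmarks – neutral control DMSO, positive control TFP · Medium – Calcium-containing HEPES buffer, pH 7.2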
* marks the source's active call; other numbers are inactive results; [ ] = another dose, or the depositor's remark. Only some compounds are listed: those with a hit (about 2.7% of all), similar ones and a draw of the others.

How did OC[C@H]1[C@H](c2ccc(-c3cccnc3)cc2)[C@H]2CN(CC3CCOCC3)CCCCN21 do in these assays?
F508del corr: 1; FGF22 binding: 0; S100A4 MyoIIA: -16

How did Cc1cc(C)c2sc(NC(=O)c3ccc(N4C(=O)CCC4=O)cc3)nc2c1 do in these assays?
F508del corr: 3; FGF22 binding: 0; E-selectin induc: 0; HIV Env fusion: -1; S100A4 MyoIIA: -2

What do the screens show for `Cc1cccc(NC(=O)c2nc[nH]c2C(=O)NCCCCNC(=O)c2[nH]cnc2C(=O)Nc2cccc(C)c2)c1`?
F508del corr: 2; FGF22 binding: 0; E-selectin induc: 1; HIV Env fusion: 70*; S100A4 MyoIIA: -2

What do the screens show for `COc1ccc(NC(=O)N(C)C[C@@H]2Oc3ccc(NS(=O)(=O)c4ccccc4)cc3C(=O)N([C@@H](C)CO)C[C@H]2C)cc1`?
F508del corr: 0; FGF22 binding: 0; HIV Env fusion: -21[16.7 µM]; S100A4 MyoIIA: -7

How did O=C(c1cc(S(=O)(=O)N2CCN(c3ccccc3)CC2)ccc1Cl)N1CCCC(C(F)(F)F)C1 (configuration not stated) do in these assays?
F508del corr: 2; FGF22 binding: 1; E-selectin induc: -3; S100A4 MyoIIA: 0

What do the screens show for `Cc1ccc(/C=N\Nc2cn[nH]c(=O)c2Cl)cc1`?
HIV Env fusion: -24

Results for Cn1c(=O)c(C(=O)CSc2ccccc2)c(N)n(Cc2ccccc2)c1=O ?
F508del corr: -2; FGF22 binding: 43*; HIV Env fusion: 0; S100A4 MyoIIA: -3

Results for O=C(C[C@@H]1C[C@H]2c3cc(NC(=O)c4cccnc4)ccc3O[C@H]2[C@H](CO)O1)NC1CCCC1 ?
F508del corr: -2; E-selectin induc: 0; S100A4 MyoIIA: -32

What do the screens show for `Cc1ccc(S(=O)(=O)N(C)C[C@H]2OCCCC[C@H](C)Oc3ccc(NC(=O)CCCN(C)C)cc3C(=O)N([C@@H](C)CO)C[C@H]2C)cc1`?
F508del corr: -6; FGF22 binding: 0; HIV Env fusion: 40[16.7 µM]; S100A4 MyoIIA: 8

Results for Cn1nc(C(C)(C)C)cc1C(=O)NCc1ccc(N2CCCC2=O)cc1 ?
HIV Env fusion: 64*

Results for COc1ccc2c3c([nH]c2c1)[C@H](CO)N(C(=O)Nc1ccc(F)cc1)CC31CN(C(=O)Cc2ccncc2)C1 ?
F508del corr: 1; FGF22 binding: 0; E-selectin induc: 0; S100A4 MyoIIA: -1

Results for CN1C(=O)C2(c3ccccc31)N(C)CC(c1ccccc1)C21SC(=S)N(Cc2ccco2)C1=O (configuration not stated) ?
HIV Env fusion: 80*

What do the screens show for `C[C@@H]1CN([C@H](C)CO)S(=O)(=O)c2ccc(-c3cccc(F)c3)cc2O[C@H]1CN(C)C(=O)C1CC1`?
F508del corr: -2; FGF22 binding: 0; E-selectin induc: 0; HIV Env fusion: 18[16.7 µM]; S100A4 MyoIIA: 14

What do the screens show for `CC1COCC(C)N1C1=C(Cl)C(=O)c2ccccc2C1=O` (configuration not stated)?
F508del corr: -2; FGF22 binding: 0; E-selectin induc: 0; HIV Env fusion: 9; S100A4 MyoIIA: 5

Results for COc1ccc(CNS(=O)(=O)c2ccc3c(c2)C(C)(C)C(=O)N3C)cc1 ?
F508del corr: -1; FGF22 binding: 0; E-selectin induc: 127*; HIV Env fusion: 3; S100A4 MyoIIA: 2

Results for COc1ccc2[nH]c(C(=O)N/N=C/c3ccc(O)cc3O)cc2c1 ?
F508del corr: 12*; FGF22 binding: 1; HIV Env fusion: -43; S100A4 MyoIIA: -6

What do the screens show for `CC(=O)N[C@@H]1CC[C@H](CCNC(=O)C2CC2)O[C@H]1CO`?
F508del corr: -3; FGF22 binding: 0; E-selectin induc: 0; HIV Env fusion: 15[16.7 µM]; S100A4 MyoIIA: 1

Results for N#C/C(=C/c1cccn1-c1cccc(C(=O)O)c1)c1ccc(Cl)cc1 ?
F508del corr: -3; FGF22 binding: 44*; HIV Env fusion: 10; S100A4 MyoIIA: -4

What do the screens show for `Cc1cc(C(=O)Nc2cccc3c2O[C@@H](CN(C)Cc2ccccc2)[C@@H](C)CN([C@@H](C)CO)C3=O)n(C)n1`?
F508del corr: -1; FGF22 binding: 0; E-selectin induc: 0; HIV Env fusion: 8[16.7 µM]; S100A4 MyoIIA: -1

Results for C[C@H](CO)N1C[C@H](C)[C@H](CN(C)S(=O)(=O)c2cccs2)Oc2ccc(NC(=O)Nc3ccc(C(F)(F)F)cc3)cc2CC1=O ?
F508del corr: 0; FGF22 binding: 0; E-selectin induc: 6; HIV Env fusion: 61*[16.7 µM]; S100A4 MyoIIA: -9

How did C[C@@H]1CN([C@@H](C)CO)C(=O)c2cc(NC(=O)Nc3cccc4ccccc34)ccc2O[C@@H](C)CCCCO[C@H]1CN(C)C(=O)c1ccccc1 do in these assays?
F508del corr: 3; FGF22 binding: 0; E-selectin induc: 0; HIV Env fusion: 61*[16.7 µM]; S100A4 MyoIIA: -1

Results for COc1cccc(NC(=O)N2CC(=O)N3[C@H](CO)[C@H](c4ccc(C#CCC5CCCC5)cc4)[C@H]3C2)c1 ?
F508del corr: 0; FGF22 binding: -1; E-selectin induc: 0; S100A4 MyoIIA: -11

Results for N#C[C@@H]1[C@@H](c2ccc(-c3cccc(F)c3)cc2)[C@H](CO)N1C(=O)NC1CCCCC1 ?
F508del corr: -2; E-selectin induc: 0; S100A4 MyoIIA: -4

How did COc1ccc([C@@H]2[C@@H]3C(=O)N(C(C)(C)C)C(=O)[C@@H]3[C@]3(Cc4ccc(Cl)cc4)C(=O)N(c4cccc(C)c4)C(=O)N23)cc1 do in these assays?
F508del corr: 2; FGF22 binding: 1.3*; E-selectin induc: 0; HIV Env fusion: 90*; S100A4 MyoIIA: 2

How did CN1/C(=C\C=N\O)C(C)(C)c2ccccc21 do in these assays?
FGF22 binding: 0; HIV Env fusion: 20; S100A4 MyoIIA: -10

How did Cc1cc(C(=O)Nc2ccc(Cl)cc2)n(-c2ccccc2)n1 do in these assays?
F508del corr: -3; FGF22 binding: 0; E-selectin induc: 41*; HIV Env fusion: -15; S100A4 MyoIIA: -5

Results for CCOC(=O)C1=C[C@@H](C(C)(C)C)N(S(=O)(=O)c2ccc(C)cc2)[C@H]1c1ccc(OC)cc1 ?
F508del corr: -3; FGF22 binding: 0; E-selectin induc: -2; HIV Env fusion: 15; S100A4 MyoIIA: -4
